IC50 data for 28 compounds are collected here from ChEMBL document CHEMBL1177648, “Synthesis and anti breast cancer activity of biphenyl based chalcones” (Bioorg Med Chem, 2010).

In one test the test system is MCF7. The test is described as follows: Cytotoxicity against human MCF7 cells after 24 hrs by MTT assay. The test is classed as functional, cell-based. An outline of the steps: (§1)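 Cells seeded at 1 × 10⁴/well in DMEM with 10% FBS and held 24 h at 37 °C in CO₂. Compounds diluted in culture medium and incubated 24 h. Medium removed, MTT (5 mg/ml) added for 4 h, formazan dissolved in DMSO, absorbance read at 540 nm. Viability given as percent of untreated cells.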

The next test relates to MDA-MB-231. Nature of the test: Cytotoxicity against human MDA-MB-231 cells after 24 hrs by MTT assay. It counts as functional, cell-based. An outline of the steps: as §1
Background: Tetrazolium dyes change colour on reduction, which living cells bring about.

A further test concerns HeLa. Nature of the test: Cytotoxicity against human HeLa cells after 24 hrs by MTT assay. The test is classed as functional, cell-based. An outline of the steps: as §1
Another test concerns HEK293. Nature of the test: Cytotoxicity against HEK293 cells after 24 hrs by MTT assay. The test is classed as cell-based, Homo sapiens. An outline of the steps: as §1
[1] abbreviates: Homo sapiens, MCF7, 24 h, read-out: IC50.
The mark [2] stands for this setting: Homo sapiens, MDA-MB-231, 24 h, read-out: IC50.
Where [3] appears, read: Homo sapiens, HEK293, 24 h, read-out: IC50.
Where [4] appears, read: Homo sapiens, HeLa, 24 h, read-out: IC50.

The term IC50 denotes the concentration at which inhibition is half-maximal.

Take `COc1ccc(/C=C/C(=O)c2c(C)cc(O)c(C(=O)/C=C/c3ccc(OC)cc3)c2-c2ccccc2)cc1`: the IC50 entry with MCF7 (mcf7), with MDA-MB-231 (mda-mb-231), with HeLa (hela) and in the test with HEK293 (hek293) was “Not Active” in each case.
With `Cc1cc(O)c(C(=O)/C=C/c2ccc(OCc3ccccc3)cc2)c(-c2ccc(OCc3ccccc3)cc2)c1C(=O)/C=C/c1ccc(OCc2ccccc2)cc1`, the half-inhibitory concentration (IC50) is 26 µM with MCF7 (setting [1]), 20 µM with MDA-MB-231 (setting [2]), “Not Active” in the test on HeLa (hela) and 30 µM with HEK293 (setting [3]).
Turning to `Cc1cc(O)c(C(=O)/C=C/c2ccccc2)c(-c2ccc(OCc3ccccc3)cc2)c1C(=O)/C=C/c1ccccc1`, the half-inhibitory concentration (IC50) result in the test on MCF7 (mcf7), in the test on MDA-MB-231 (mda-mb-231), in the test on HeLa (hela) and in the test on HEK293 (hek293) was “Not Active” in each case.
For `Cc1cc(O)c(C(=O)/C=C/c2ccc(Cl)cc2)c(-c2ccc(OCc3ccccc3)cc2)c1C(=O)/C=C/c1ccc(Cl)cc1`, the concentration for half-maximal inhibition (IC50) result with MCF7 (mcf7) is “Not Active”; in the test on MDA-MB-231 (setting [2]) it was 30 µM; in the test with HeLa (hela), “Not Active”; in the test on HEK293 (hek293) it was “Not Active”.
For `Cc1cc(O)c(C(=O)/C=C/c2ccc(Cl)cc2)c(-c2ccc(Br)cc2)c1C(=O)/C=C/c1ccc(Cl)cc1`, the half-maximal inhibitory concentration (IC50) with MCF7 (setting [1]) came to 20 µM; in the test on MDA-MB-231 (setting [2]), 15 µM; in the test with HeLa (setting [4]) it was 32 µM; with HEK293 (setting [3]), 25 µM.
On to `Cc1cc(O)c(C(=O)/C=C/c2ccc3ccccc3c2)c(-c2ccc(Cl)cc2)c1C(=O)/C=C/c1ccc2ccccc2c1`, for which the IC50 entry in the test with MCF7 (mcf7), with MDA-MB-231 (mda-mb-231), in the test on HeLa (hela) and in the test with HEK293 (hek293) was “Not Active” in each case.
`Cc1cc(O)c(C(=O)/C=C/c2cccc3ccccc23)c(-c2ccccc2)c1C(=O)/C=C/c1cccc2ccccc12`: the half-maximal inhibitory concentration (IC50) is 30 µM in the test on MCF7 (setting [1]), “Not Active” in the test with MDA-MB-231 (mda-mb-231), “Not Active” in the test with HeLa (hela) and “Not Active” with HEK293 (hek293).
With `Cc1cc(O)c(C(=O)/C=C/c2ccc(Br)cc2)c(-c2ccc(Br)cc2)c1C(=O)/C=C/c1ccc(Br)cc1`, the IC50 was determined as 15 µM in the test on MCF7 (setting [1]), 18 µM with MDA-MB-231 (setting [2]), 30 µM in the test with HeLa (setting [4]) and 30 µM in the test on HEK293 (setting [3]).
As to `Cc1cc(O)c(C(=O)/C=C/c2ccc(OCc3ccccc3)cc2)c(-c2ccccc2)c1C(=O)/C=C/c1ccc(OCc2ccccc2)cc1`, the half-maximal inhibitory concentration (IC50) came out at 10 µM with MCF7 (setting [1]), 10 µM in the test on MDA-MB-231 (setting [2]), 20 µM with HeLa (setting [4]) and 30 µM in the test with HEK293 (setting [3]).
With `Cc1cc(O)c(C(=O)/C=C/c2ccccc2Cl)c(-c2ccccc2)c1C(=O)/C=C/c1ccccc1Cl`, the IC50 result in the test on MCF7 (mcf7), in the test with MDA-MB-231 (mda-mb-231), with HeLa (hela) and with HEK293 (hek293) was “Not Active” each time.
With `Cc1cc(O)c(C(=O)/C=C/c2ccc(Cl)cc2)c(-c2ccccc2)c1C(=O)/C=C/c1ccc(Cl)cc1`, the IC50 with MCF7 (setting [1]) was found to be 10 µM; in the test with MDA-MB-231 (setting [2]), 7.9 µM; in the test with HeLa (setting [4]) it was 30 µM; with HEK293 (setting [3]) it was 10 µM.
Turning to `Cc1cc(O)c(C(=O)/C=C/c2ccc(Br)cc2)c(-c2ccccc2)c1C(=O)/C=C/c1ccc(Br)cc1`, the 50% inhibitory concentration (IC50) with MCF7 (setting [1]) came to 10 µM; in the test with MDA-MB-231 (setting [2]) it was 10 µM; in the test on HeLa (setting [4]), 33.5 µM; with HEK293 (setting [3]) it was 10 µM.
Take `Cc1cc(O)c(C(=O)/C=C/c2ccc(F)cc2)c(-c2ccc(Br)cc2)c1C(=O)/C=C/c1ccc(F)cc1`: the IC50 in the test on MCF7 (setting [1]) is 20 µM; in the test with MDA-MB-231 (setting [2]), 22.3 µM; in the test on HeLa (hela), “Not Active”; in the test on HEK293 (setting [3]), 20 µM.
For the compound `Cc1cc(O)c(C(=O)/C=C/c2ccc(Br)cc2)c(-c2ccc(OCc3ccccc3)cc2)c1C(=O)/C=C/c1ccc(Br)cc1`, the concentration for half-maximal inhibition (IC50) with MCF7 (setting [1]) is 30 µM; with MDA-MB-231 (setting [2]), 30 µM; in the test on HeLa (hela), “Not Active”; with HEK293 (setting [3]), 20 µM.
Regarding `COc1ccc(/C=C/C(=O)c2c(C)cc(O)c(C(=O)/C=C/c3ccc(OC)c(OC)c3)c2-c2ccccc2)cc1OC`, the 50% inhibitory concentration (IC50) result in the test on MCF7 (mcf7), with MDA-MB-231 (mda-mb-231), in the test on HeLa (hela) and in the test on HEK293 (hek293) was “Not Active” throughout.
Regarding `Cc1cc(O)c(C(=O)/C=C/c2cccc3ccccc23)c(-c2ccc(Cl)cc2)c1C(=O)/C=C/c1cccc2ccccc12`, the IC50 in the test with MCF7 (setting [1]) is 30 µM; in the test with MDA-MB-231 (setting [2]), 30 µM; in the test with HeLa (hela), “Not Active”; with HEK293 (setting [3]) it was 30 µM.
With `Cc1cc(O)c(C(=O)/C=C/c2ccc3ccccc3c2)c(-c2ccccc2)c1C(=O)/C=C/c1ccc2ccccc2c1`, the concentration for half-maximal inhibition (IC50) in the test on MCF7 (setting [1]) was 31.5 µM; with MDA-MB-231 (setting [2]) it was 30 µM; with HeLa (hela), “Not Active”; with HEK293 (hek293), “Not Active”.
Consider `COc1ccc(/C=C/C(=O)c2c(C)cc(O)c(C(=O)/C=C/c3ccc(OC)cc3)c2-c2ccc(Br)cc2)cc1`, for which the IC50 entry in the test on MCF7 (mcf7), with MDA-MB-231 (mda-mb-231), with HeLa (hela) and in the test with HEK293 (hek293) was “Not Active” each time.
Turning to `COc1ccc(/C=C/C(=O)c2c(C)cc(O)c(C(=O)/C=C/c3ccc(OC)c(OC)c3)c2-c2ccc(OCc3ccccc3)cc2)cc1OC`, the IC50 in the test on MCF7 (setting [1]) is 30 µM; with MDA-MB-231 (setting [2]), 22 µM; with HeLa (hela) it was “Not Active”; with HEK293 (setting [3]), 30 µM.
Turning to `CC/C(=C(\c1ccccc1)c1ccc(OCCN(C)C)cc1)c1ccccc1` [TAMOXIFEN], the IC50 in the test on MCF7 (setting [1]) turned out to be 8.9 µM; in the test on MDA-MB-231 (setting [2]) it was 10 µM; with HeLa (setting [4]), 12.5 µM; with HEK293 (setting [3]) it was 10 µM.
Consider `COc1ccc(/C=C/C(=O)c2c(C)cc(O)c(C(=O)/C=C/c3ccc(OC)cc3)c2-c2ccc(OCc3ccccc3)cc2)cc1`, for which the concentration for half-maximal inhibition (IC50) is 30 µM in the test on MCF7 (setting [1]), 12 µM in the test on MDA-MB-231 (setting [2]), 28 µM in the test on HeLa (setting [4]) and 28 µM in the test with HEK293 (setting [3]).
For the compound `Cc1cc(O)c(C(=O)/C=C/c2ccccc2)c(-c2ccccc2)c1C(=O)/C=C/c1ccccc1`, the IC50 is 10 µM with MCF7 (setting [1]), 8.5 µM in the test on MDA-MB-231 (setting [2]), “Not Active” in the test with HeLa (hela) and “Not Active” in the test on HEK293 (hek293).
For `Cc1cc(O)c(C(=O)/C=C/c2ccc(OCc3ccccc3)cc2)c(-c2ccc(Br)cc2)c1C(=O)/C=C/c1ccc(OCc2ccccc2)cc1`, the half-maximal inhibitory concentration (IC50) in the test with MCF7 (setting [1]) is 20 µM; in the test on MDA-MB-231 (setting [2]), 20 µM; in the test on HeLa (hela), “Not Active”; with HEK293 (setting [3]) it was 25 µM.
With `Cc1cc(O)c(C(=O)/C=C/c2ccc(F)cc2)c(-c2ccccc2)c1C(=O)/C=C/c1ccc(F)cc1`, the IC50 in the test with MCF7 (setting [1]) is 20 µM; with MDA-MB-231 (setting [2]) it was 20 µM; with HeLa (setting [4]), 30 µM; with HEK293 (hek293) it was “Not Active”.
Consider `Cc1cc(O)c(C(=O)/C=C/c2ccccc2Cl)c(-c2ccc(Cl)cc2)c1C(=O)/C=C/c1ccccc1Cl`, for which the IC50 with MCF7 (setting [1]) is 30 µM; in the test with MDA-MB-231 (setting [2]) it was 29 µM; in the test with HeLa (hela), “Not Active”; in the test with HEK293 (setting [3]) it was 30 µM.
`Cc1cc(O)c(C(=O)/C=C/c2ccc(F)cc2)c(-c2ccc(OCc3ccccc3)cc2)c1C(=O)/C=C/c1ccc(F)cc1`: the 50% inhibitory concentration (IC50) in the test on MCF7 (setting [1]) came to 28 µM; in the test on MDA-MB-231 (setting [2]) it was 15 µM; with HeLa (setting [4]), 25 µM; in the test with HEK293 (setting [3]), 30 µM.
For `Cc1cc(O)c(C(=O)/C=C/c2ccccc2)c(-c2ccc(Br)cc2)c1C(=O)/C=C/c1ccccc1`, in that order: 10 µM, 8 µM, 30 µM and 30 µM.
For the compound `Cc1cc(O)c(C(=O)/C=C/c2ccc(Cl)cc2)c(-c2ccc(Cl)cc2)c1C(=O)/C=C/c1ccc(Cl)cc1`, the IC50 with MCF7 (setting [1]) is 28 µM; with MDA-MB-231 (setting [2]), 30 µM; in the test on HeLa (hela) it was “Not Active”; in the test with HEK293 (hek293) it was “Not Active”.
